The results in this text go back to the array DNA melting data of Ke et al. (doi:10.1101/2024.01.08.574731).

The nature of data set [1]: folding enthalpy; higher = less favourable; fluorescence melt of hairpins on a sequencing array, two-state fit. As to conditions: sodium 0.088 M. The method in brief: (§1)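 Hairpins were imaged by Cy3 fluorescence on a sequenced MiSeq flow cell with annealed Cy3 and quencher oligos, in 50 mM Na-HEPES pH 8.0, 25 mM NaCl, in 2.5 °C steps up to 60 °C. Bootstrapped two-state fits of normalised signals gave melting temperature and folding enthalpy. Four replicates were combined by inverse variance, and fitted temperatures were raised by 9.35 °C to match UV melts.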

Data set [2] in a line: melting temperature; fluorescence melt of hairpins on a sequencing array, two-state fit, raised by 9.35 °C to match UV melts. The following applies: sodium 0.088 M. The method in brief: as §1

As to GTCACCGAAAGGTGAGAC ((((((....)))..))), the folding enthalpy in data set [1] is -10.3 kcal/mol. Also, the Tm in data set [2] came out at 48 °C.

Turning to GTCACCGAAAGGTGCGAC ((((((....)))..))), the folding enthalpy in data set [1] is -13 kcal/mol. In addition, the Tm in data set [2] came out at 58.5 °C.

As for GTCACCGAAAGGTTCGAC ((((((....)))..))), the folding enthalpy in data set [1] was -14.9 kcal/mol. Moreover, the Tm in data set [2] was found to be 30.3 °C.

In the case of GTCACCGAAAGGTTGAC ((((((....))).))), the folding enthalpy in data set [1] is -27 kcal/mol. In addition, the Tm in data set [2] was found to be 51.4 °C.

In the case of GTCACCGGAAACGGTGGC (.(((((....))))).), in data set [1], the folding enthalpy was -29.4 kcal/mol. Moreover, the Tm in data set [2] turned out to be 63.5 °C.

Turning to GTCACGCGAAAGCGCGAC (((.(((....))).))), in data set [1], the folding enthalpy was -29.6 kcal/mol. Moreover, the Tm in data set [2] turned out to be 58.9 °C.

For the sequence GTCACGGAAACGTGAC ((((((....)))))), the folding enthalpy in data set [1] was -34.4 kcal/mol. In addition, the Tm in data set [2] came out at 69.2 °C.

Take GTCACGGGAAACCGCGAC (((.(((....))).))): in data set [1], the folding enthalpy is -30.4 kcal/mol. Besides, the Tm in data set [2] stood at 50.8 °C.

With GTCACGTCGAAAGACGAC (((..(((....)))))), the folding enthalpy in data set [1] is -9.85 kcal/mol. Besides, the Tm in data set [2] turned out to be 32.1 °C.

For the sequence GTCACTCCGAAAGGAGAC (((..(((....)))))), in data set [1], the folding enthalpy is -8.95 kcal/mol. The Tm in data set [2] came out at 31.6 °C.

Regarding GTCACTTCGAAAGAAGAC (((..(((....)))))), the folding enthalpy in data set [1] is -8.67 kcal/mol. The Tm in data set [2] came out at 26.7 °C.

GTCAGAGGAAACCCTGAC (((((.(....).))))): the folding enthalpy in data set [1] is -32.4 kcal/mol. For the same sequence, the Tm in data set [2] stood at 43.8 °C.

As for GTCAGAGGAAACTCCAAC ((..(((....)))..)), the folding enthalpy in data set [1] was -4.46 kcal/mol. Besides, the Tm in data set [2] amounted to 17.2 °C.

On to GTCAGCACGAAAGTGGAC (((..(((....)))))), for which the folding enthalpy in data set [1] was -18 kcal/mol. The Tm in data set [2] amounted to 37.6 °C.

As for GTCAGCGAAAGCTCGAC ((((((....))).))), the folding enthalpy in data set [1] was -19.8 kcal/mol. In addition, the Tm in data set [2] was found to be 48 °C.

With GTCAGCGAAAGCTCTGAC ((((((....)))..))), the folding enthalpy in data set [1] is -18.5 kcal/mol. Besides, in data set [2], the Tm is 37.3 °C.

Consider GTCAGCGAAAGCTGAGAC ((((((....)))..))), for which the folding enthalpy in data set [1] is -8.85 kcal/mol. The Tm in data set [2] stood at 49 °C.

With GTCAGCGAAAGCTTGAC ((((((....))).))), the folding enthalpy in data set [1] is -25.6 kcal/mol. The Tm in data set [2] was 49.9 °C.

For the sequence GTCAGCGCGAAAGCGGAC (((..(((....)))))), the folding enthalpy in data set [1] is -15.6 kcal/mol. In data set [2], the Tm came out at 46.6 °C.

For GTCAGCGGAAACGCTGGC (.(((((....))))).), the folding enthalpy in data set [1] is -24.6 kcal/mol. For the same sequence, the Tm in data set [2] is 63.7 °C.

As for GTCAGGGGAAACCCTGAC (((((((....))))))), the folding enthalpy in data set [1] was -41.9 kcal/mol. For the same sequence, the Tm in data set [2] is 65.1 °C.

As to GTCAGGTCGAAAGACGAC (((..(((....)))))), the folding enthalpy in data set [1] was -16.8 kcal/mol. For the same sequence, in data set [2], the Tm is 43.1 °C.

In the case of GTCAGTACGAAAGTAGAC (((..(((....)))))), the folding enthalpy in data set [1] is -17.2 kcal/mol. The Tm in data set [2] was 31 °C.

On to GTCAGTGGAAACACTAAC ((.((((....)))).)), for which the folding enthalpy in data set [1] was -17.4 kcal/mol. For the same sequence, the Tm in data set [2] worked out at 30.9 °C.

For GTCAGTGGAAACATTGGC (.((.((....)).)).), the folding enthalpy in data set [1] was -26.2 kcal/mol. Moreover, the Tm in data set [2] was determined as 30.6 °C.

Turning to GTCATACCGAAAGGTGAC (((..(((....)))))), in data set [1], the folding enthalpy was -19 kcal/mol. For the same sequence, in data set [2], the Tm came out at 43 °C.

Take GTCATACGAAAGTAAGAC (((.(((....))).))): in data set [1], the folding enthalpy is -25.6 kcal/mol. Besides, the Tm in data set [2] was 43.5 °C.

GTCATACGAAAGTAGAC (((.(((....)))))): the folding enthalpy in data set [1] was -28.2 kcal/mol. Also, in data set [2], the Tm came out at 42.4 °C.

Turning to GTCATAGGAAACTATGGC (.(((((....))))).), the folding enthalpy in data set [1] was -29.1 kcal/mol. Moreover, in data set [2], the Tm worked out at 44.6 °C.

In the case of GTCATCCGAAAGGAGGAC (((.(((....))).))), the folding enthalpy in data set [1] was -36.3 kcal/mol. For the same sequence, the Tm in data set [2] was determined as 58.6 °C.

As to GTCATCGAAAGATAAGAC ((((((....)))..))), the folding enthalpy in data set [1] is -21 kcal/mol. Further, the Tm in data set [2] amounted to 31.6 °C.

Regarding GTCATCGAAAGATACGAC ((((((....)))..))), the folding enthalpy in data set [1] was -20.9 kcal/mol. The Tm in data set [2] was determined as 35 °C.

With GTCATCGAAAGATATGAC ((((((....)))..))), the folding enthalpy in data set [1] was -20 kcal/mol. Also, the Tm in data set [2] worked out at 34.6 °C.

Consider GTCATCGAAAGATTCGAC ((((((....)))..))), for which the folding enthalpy in data set [1] is -12.3 kcal/mol. Moreover, the Tm in data set [2] stood at 25.8 °C.

As to GTCATCGCGAAAGCGGAC (((..(((....)))))), the folding enthalpy in data set [1] is -11.1 kcal/mol. For the same sequence, in data set [2], the Tm stood at 39.9 °C.

In the case of GTCATCGGAAACAATGAC (((((.(....).))))), the folding enthalpy in data set [1] is -28 kcal/mol. Moreover, the Tm in data set [2] was found to be 36.1 °C.

For the sequence GTCATCGGAAACGATAAC ((.((((....)))).)), the folding enthalpy in data set [1] was -19.7 kcal/mol. Besides, in data set [2], the Tm came out at 32.2 °C.
